Active and inactive are the calls of the source. The rule behind the calls is not given here.
Columns and labels:
Format in all cases: functional
[1] = test system: Aspergillus niger; assay: Antifungal activity against Aspergillus niger assessed as inhibition of spore germination at 50 ug/well after 48 hrs by agar well diffusion method; settings: for zone of inhibition at 50 µg/disc: read-out: DIZ
How it was run: (§1)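 Well diffusion using 6 mm bored wells loaded with DMSO solutions at three per-well amounts, with a DMSO negative control. Plates were held at 28 °C for 48 h, then zone of inhibition diameter was measured in mm. Runs were in duplicate and averaged.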

[2] = test system: Bacillus subtilis; assay: Antibacterial activity against Bacillus subtilis assessed as growth inhibition at 25 ug/well after 24 hrs by agar well diffusion method; settings: for zone of inhibition at 25 µg/disc: read-out: DIZ
How it was run: (§2)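 Agar well diffusion on […] swabbed with a 24 h broth culture. Samples were dissolved in DMSO and loaded at three per-well amounts into 6 mm wells. Incubation was 37 °C for 24 h, then inhibition zone diameter was read in mm. DMSO served as the negative control. Runs were in duplicate and averaged.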

[3] = test system: Klebsiella pneumoniae; assay: Antibacterial activity against Klebsiella pneumoniae assessed as growth inhibition at 100 ug/well after 24 hrs by agar well diffusion method; settings: for zone of inhibition at 100 µg/disc: read-out: DIZ; how it was run: as §2
[4] = test system: Staphylococcus aureus; assay: Antibacterial activity against Staphylococcus aureus assessed as growth inhibition at 50 ug/well after 24 hrs by agar well diffusion method; settings: for zone of inhibition at 50 µg/disc: read-out: DIZ; how it was run: as §2
[5] = test system: Klebsiella pneumoniae; assay: Antibacterial activity against Klebsiella pneumoniae assessed as growth inhibition at 25 ug/well after 24 hrs by agar well diffusion method; settings: for zone of inhibition at 25 µg/disc: read-out: DIZ; how it was run: as §2
[6] = test system: Aspergillus niger; assay: Antifungal activity against Aspergillus niger assessed as inhibition of spore germination at 25 ug/well after 48 hrs by agar well diffusion method; settings: for zone of inhibition at 25 µg/disc: read-out: DIZ; how it was run: as §1
[7] = test system: Bacillus subtilis; assay: Antibacterial activity against Bacillus subtilis assessed as growth inhibition at 100 ug/well after 24 hrs by agar well diffusion method; settings: for zone of inhibition at 100 µg/disc: read-out: DIZ; how it was run: as §2
[8] = test system: Bacillus subtilis; assay: Antibacterial activity against Bacillus subtilis assessed as growth inhibition at 50 ug/well after 24 hrs by agar well diffusion method; settings: for zone of inhibition at 50 µg/disc: read-out: DIZ; how it was run: as §2
[9] = test system: Klebsiella pneumoniae; assay: Antibacterial activity against Klebsiella pneumoniae assessed as growth inhibition at 50 ug/well after 24 hrs by agar well diffusion method; settings: for zone of inhibition at 50 µg/disc: read-out: DIZ; how it was run: as §2
[10] = test system: Pseudomonas aeruginosa; assay: Antibacterial activity against Pseudomonas aeruginosa assessed as growth inhibition at 100 ug/well after 24 hrs by agar well diffusion method; settings: for zone of inhibition at 100 µg/disc: read-out: DIZ; how it was run: as §2
[11] = test system: Pseudomonas aeruginosa; assay: Antibacterial activity against Pseudomonas aeruginosa assessed as growth inhibition at 25 ug/well after 24 hrs by agar well diffusion method; settings: for zone of inhibition at 25 µg/disc: read-out: DIZ; how it was run: as §2
[12] = test system: Staphylococcus aureus; assay: Antibacterial activity against Staphylococcus aureus assessed as growth inhibition at 25 ug/well after 24 hrs by agar well diffusion method; settings: for zone of inhibition at 25 µg/disc: read-out: DIZ; how it was run: as §2
[13] = test system: Staphylococcus aureus; assay: Antibacterial activity against Staphylococcus aureus assessed as growth inhibition at 100 ug/well after 24 hrs by agar well diffusion method; settings: for zone of inhibition at 100 µg/disc: read-out: DIZ; how it was run: as §2
[14] = test system: Pseudomonas aeruginosa; assay: Antibacterial activity against Pseudomonas aeruginosa assessed as growth inhibition at 50 ug/well after 24 hrs by agar well diffusion method; settings: for zone of inhibition at 50 µg/disc: read-out: DIZ; how it was run: as §2

SMILES | zone of inhibition at 50 µg/disc [1] | zone of inhibition at 25 µg/disc [2] | zone of inhibition at 100 µg/disc [3] | zone of inhibition at 50 µg/disc [4] | zone of inhibition at 25 µg/disc [5] | zone of inhibition at 25 µg/disc [6] | zone of inhibition at 100 µg/disc [7] | zone of inhibition at 50 µg/disc [8] | zone of inhibition at 50 µg/disc [9] | zone of inhibition at 100 µg/disc [10] | zone of inhibition at 25 µg/disc [11] | zone of inhibition at 25 µg/disc [12] | zone of inhibition at 100 µg/disc [13] | zone of inhibition at 50 µg/disc [14] | growth inhibition (GI) [10] | growth inhibition (GI) [11] | growth inhibition (GI) [12] | growth inhibition (GI) [14] | growth inhibition (GI) [2] | growth inhibition (GI) [4] | also measured
NC(=S)n1nc(Nc2nc(-c3ccccc3)cs2)cc1-c1ccccc1 | 19 mm | 21 mm | 28 mm | 25 mm | 23 mm | 17 mm | 24 mm | 22 mm | 25 mm | 17 mm | 12 mm | 22 mm | 26 mm | 15 mm | – | – | – | – | – | – | –
Cc1ccc(-c2coc(Nc3cc(-c4ccc(C)cc4)n(-c4nc(-c5ccc(C)cc5)cs4)n3)n2)cc1 | 8 mm | 6 mm | 10 mm | 6 mm | 6 mm | 6 mm | 9 mm | 8 mm | 8 mm | – | – | – | 8 mm | – | inactive | inactive | inactive | inactive | – | – | –
NC(=S)n1nc(Nc2nc(-c3ccc(Cl)cc3)cs2)cc1-c1ccc(Cl)cc1 | 22 mm | 22 mm | 31 mm | 26 mm | 26 mm | 20 mm | 26 mm | 25 mm | 28 mm | 18 mm | 14 mm | 24 mm | 29 mm | 16 mm | – | – | – | – | – | – | –
Cc1ccc(-c2coc(Nc3cc(-c4ccc(C)cc4)n(C(N)=S)n3)n2)cc1 | 6 mm | – | 8 mm | – | – | – | 8 mm | 7 mm | 7 mm | – | – | – | 6 mm | – | inactive | inactive | inactive | inactive | inactive | inactive | growth inhibition (GI) [5]: inactive; growth inhibition (GI) [6]: inactive
NC(=S)N1N=C(Nc2nc(-c3ccc(Cl)cc3)c[nH]2)C[C@@H]1c1ccc(Cl)cc1 | – | – | 7 mm | – | – | – | 6 mm | – | 6 mm | – | – | – | – | – | inactive | inactive | inactive | inactive | inactive | inactive | zone of inhibition [1]: inactive; growth inhibition (GI) [5]: inactive; growth inhibition (GI) [6]: inactive; growth inhibition (GI) [8]: inactive; growth inhibition (GI) [13]: inactive
Cc1ccc(-c2c[nH]c(Nc3cc(-c4ccc(C)cc4)n(-c4nc(-c5ccc(C)cc5)cs4)n3)n2)cc1 | 17 mm | 12 mm | 17 mm | 14 mm | 13 mm | 16 mm | 16 mm | 13 mm | 14 mm | 10 mm | 6 mm | 12 mm | 17 mm | 7 mm | – | – | – | – | – | – | –
Cc1ccc(-c2coc(NC3=NN(C(N)=S)[C@@H](c4ccc(C)cc4)C3)n2)cc1 | – | – | – | – | – | – | – | – | – | – | – | – | – | – | inactive | inactive | inactive | inactive | inactive | inactive | zone of inhibition [1]: inactive; growth inhibition (GI) [3]: inactive; growth inhibition (GI) [5]: inactive; growth inhibition (GI) [6]: inactive; growth inhibition (GI) [7]: inactive; growth inhibition (GI) [8]: inactive; growth inhibition (GI) [9]: inactive; growth inhibition (GI) [13]: inactive
